Laboratory results: ChEMBL document CHEMBL4513216, “Probing the Open Global Health Chemical Diversity Library for Multistage-Active Starting Points for Next-Generation Antimalarials” (ACS Infect Dis, 2020)

Assay: Toxicity liver stage against HepG2, at 10uM
Type: cell-based
Design: test concentration 10 uM, cell line HepG2-A16-CD81EGFP
Details: human, HepG2-A16-CD81EGFP cells; read-out: INHIBITION
Method in brief: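 Uninfected HepG2-A16-CD81EGFP cells, 3 × 10^3 per well, 1536-well, plated on prespotted compound at 10 μM final, parasite-free screening media added to match infected plates; puromycin 10 μM positive, DMSO 0.5% negative; run in parallel with 48 h PbLuc assay at 37 °C, 5% CO2; viability by CellTiter-Glo luminescence, normalized to controls.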

Compound	cytotoxicity at 10 µM [%]
CN(Cc1ccccc1)C(=O)[C@@H]1Cc2[nH]cnc2CN1C	-3.92
COc1cccc(CNC[C@H]2COCc3nc4cccnc4n32)n1	-1.57
CN1CCN2C(=O)N(C3CCOCC3)C[C@H]2C1	0.523
O=C(c1ccccn1)N1C[C@@H]2OCC(=O)N(CC3CCCCC3)[C@@H]2C1	-2.86
CCc1nc(-c2ccc(NC(=O)N3CCCC3)cc2)no1	5.03
CC(=O)N1CCN(CCNC(=O)c2nc3ccccc3c(=O)[nH]2)CC1	6.45
Cc1cccc(S(=O)(=O)NCC2CCN(c3cnccn3)CC2)c1	7.99
O=C(c1nnn(-c2ccc(C(F)(F)F)cc2)n1)N1CCC(O)CC1	-4.52
O=C1CN(C(=O)c2nnn(-c3ccc(C(F)(F)F)cc3)n2)CCN1	-2.77
CCN1CCNC(=O)C12CCN(S(=O)(=O)c1ccccc1)CC2	0.464
CC(=O)N1CCC2(CC1)CN(C(=O)c1cccc3[nH]ccc13)CCO2	-149
O=C(c1ccc[nH]1)N1Cc2nccn2CC(Cn2ncccc2=O)C1 (stereo unspecified)	3.66
Cc1nc(Nc2ccc(Cl)cn2)sc1C(=O)NC(C)C	14
NC(=O)c1nc(COc2ccc3c(c2)OCO3)no1	8.55
COCCn1ccc(=O)c(OCC(=O)Nc2ccccc2)c1C	3.72
COC(=O)CCn1ccc(=O)c2cc(OC)ccc21	3.88
O=C(c1cc2c(s1)CCC2)N1CCCC(c2cnccn2)C1 (stereo unspecified)	-1.67
CCc1c(C)noc1-c1cnc(NC2CC2)nc1-c1cnc(C)cn1	-29
NC(=O)C1CCN(C(=O)NC(Cc2ccccc2)C(F)(F)F)CC1 (stereo unspecified)	-7.72
CN(Cc1cc(Br)cn1C)C(=O)Cc1cccnc1	-4.18
CC(C)C(C)N(C)Cc1nnc(-c2ccc(Br)s2)o1 (stereo unspecified)	-1.65
COc1cc2nc(C)sc2cc1NC(=O)CN(C)C(C)C	-3.93
Cc1ccc(C(NC(=O)CCNC(=O)c2ccoc2)C(F)(F)F)cc1 (stereo unspecified)	9.49

Compound	cytotoxicity at 10 µM [%]
Cc1nn(-c2ccccc2)c(C)c1CC(=O)NC1CC(=O)N(C)C1 (stereo unspecified)	6.08
COc1cc(CNC2CCCN(c3cccnn3)C2)cc2c1OCO2 (stereo unspecified)	-2.22
CNC(=O)CN(C)C1CCN(c2ccc(Cl)cc2)CC1	-1.15
O=C(c1coc(-c2ccccc2)n1)N1CCCCC1	11.2
COc1ccnc(NC(Cc2ccccc2)C(N)=O)n1 (stereo unspecified)	20.7
CCOc1ccc(CNC(C)c2c(C)nn(C)c2C)cc1 (stereo unspecified)	-0.00326
Cc1cccc(N(CC(=O)N2CCCCC2)C(=O)C2CCCO2)c1 (stereo unspecified)	-1.52
CCN(CC1CCOC1)C(=O)c1nc(-c2ccco2)sc1C (stereo unspecified)	-0.238
Cc1sc(-c2ccco2)nc1C(=O)NCC1CCOC1 (stereo unspecified)	-6.71
CNS(=O)(=O)Cc1ccccc1CNc1ccc(C#N)cn1	-6.45
O=C(CS(=O)(=O)c1ccc(Cl)cc1)NC1CCCc2ccccc21 (stereo unspecified)	1.03
Cc1cc(NCc2csc(-c3ccsc3)n2)no1	-0.912
COc1ccccc1CN1CCN(CCN2CCOC2=O)CC1	-11.2
CCNS(=O)(=O)C1CCN(C(=O)c2ccc(F)cc2)C1 (stereo unspecified)	7.98
Cc1ncccc1CNc1ccc(OCCO)nc1	-1.78
Cc1cnn(CC2CCCN2Cc2cc(=O)n3c(C)csc3n2)c1 (stereo unspecified)	-2.11
CCn1nc2c(cc1=O)CN(CC(=O)Nc1cc(C(C)C)no1)CC2	-5.46
CC1CCCN(C(=O)CCNS(=O)(=O)c2cccnc2)C1 (stereo unspecified)	-11
CCN(CC)C(=O)c1cc(-c2cccc(Cl)c2)no1	-8.79
COc1ccc(NC(=O)CSc2nc(C)c(C)c(C)c2C#N)cn1	-0.82
c1cc(CNc2nnc(Cc3ccsc3)o2)cs1	0.369
Cn1ccnc1-c1noc(NCc2ccc(Cl)cc2)n1	-9.46
CC(C)Cn1ncc2cc(C(=O)N(C)Cc3cccc(O)c3)cnc21	-4.67

Compound	cytotoxicity at 10 µM [%]
CS(=O)(=O)c1cccc(S(=O)(=O)NCCCN2CCNC(=O)C2)c1	-5.87
Cc1csc(NC(=O)C2(C)CCCO2)n1 (stereo unspecified)	-2.54
O=C1NC(c2cnc(C3CCC3)s2)Nc2ccccc21 (stereo unspecified)	-3.95
CNC(=O)NC(=O)COc1c(C(C)=O)ccc(Cl)c1Cl	26.6
CCn1ccnc1SCCn1cnc2ccsc2c1=O	-2.9
O=C(c1ccnc(NC2CC2)c1)N1CCCC1c1cccc(Br)c1 (stereo unspecified)	-6.58
CN(CCc1cccs1)C(=O)Nc1cccc(S(C)(=O)=O)c1	-8.77
CC(C)C(C)(O)CNC(=O)Nc1ccccn1 (stereo unspecified)	4.77
Cc1ccc(CNc2cnn(CC(F)F)c2)cc1C	-0.71
O=C(Nc1ccccn1)C1CC(=O)N(Cc2ccccn2)C1 (stereo unspecified)	2.84
CCNc1nc(-c2cccnc2)c(-c2ccnc(NCCO)n2)s1	-13.7
NC(=O)c1cc2c(nc1CC1CCCCO1)CCC2 (stereo unspecified)	-5.4
Cc1occc1C(=O)Nc1ccc(C(=O)NC[C@H]2CCCN2)cc1	-10.6
O=C(CN1CCOCC1)N1CCC(c2cc(N3CCCC3)ncn2)CC1	3.6
O=C(Nc1nncs1)N1CCCN(C2CCCC2)CC1	-4.31
COc1cccc(-n2cc(-c3ccnc(N[C@@H](CO)C(C)C)n3)cn2)c1	-1.15
C[C@@H]1CN(C2(C(=O)N(C)C)Cc3ccccc3C2)C[C@H](C)O1	-5.19
O=C(c1cc(-c2ccco2)nc2c(Cl)cccc12)N1CCS(=O)(=O)CC1	-1.99
Cc1cc(N2Cc3cnn(CCO)c3C2)nc(-c2ccccc2)n1	-156
CCn1c(C2CCCN(Cc3cc(F)ccc3OC)C2)nn(C)c1=O (stereo unspecified)	-4.12
Cc1ccccc1CN1CCC(CNC(=O)Cn2cncn2)CC1	3.83
O=C1O[C@@H]2CN(Cc3ccccc3F)C[C@@H]2N1CCCN1CCOCC1	-4.73
COc1ccccc1Oc1ncccc1CNC(=O)[C@H](N)CC(C)(C)C	-1.73

Compound	cytotoxicity at 10 µM [%]
CCC(CO)N(Cc1ccccc1C)Cc1ccccc1C(=O)O (stereo unspecified)	-6.32
COCC(c1ccccn1)N(C)C(=O)c1cc(-c2ccc(O)cc2)n[nH]1 (stereo unspecified)	-4.07
O=C(Nc1cnn(CC(=O)N2CCCCO2)c1)c1ccccn1	-0.0294
CC(=O)NC1CCN(C(=O)c2cnc(COc3ccccc3)nc2O)C1 (stereo unspecified)	-5.3
COc1ccc(CCNC(=O)CN2CCOCS2(=O)=O)cc1	-2.64
CCc1nc(C)c(CN2CCCC(c3nn(C)c(=O)n3CC)C2)[nH]1 (stereo unspecified)	-7.77
Cc1nc(N)cc(NCc2csc(N(C)C)n2)n1	-5.2
CCCSc1ccccc1NC(=O)N1CCN(C(=O)c2ccc[nH]2)CC1	3.99
CC(C)n1cnnc1CN(C)Cc1ccc(CN(C)S(C)(=O)=O)o1	-1.31
Cc1ccc2c(c1)c(CNC(=O)C1CCN(CC(N)=O)CC1)nn2C	-3.17
CCc1ccc2nc(C)cc(C(=O)NC[C@@H]3CCNC[C@H]3O)c2c1	-3
CCC1(CO)CCCN(Cc2nccn2Cc2ccccc2)C1 (stereo unspecified)	-7.35
CN(Cc1ccco1)C(=O)[C@@]12CNC[C@@H]1CN(C1CCCC1)C2	3.75
O=C(CCCN1CCCCC1)N1CCN(C(=O)c2ccc[nH]2)CC1	57.8
COc1ccccc1[C@@H]1CN(Cc2cnn(C)c2C)C[C@H]1C(=O)O	-3.53
CC(C)(C)n1cc(C2=CCN(CCNC(=O)c3ccccc3)CC2)cn1	-0.262
CN(C)c1cc(N(C)Cc2cc(C(C)(C)C)n[nH]2)ncn1	-0.629
Cc1cnc(CNCc2cnc(-c3ccccc3C)s2)cn1	-0.37
COc1ncccc1-c1nc(-c2ccccn2)nn1C1CCS(=O)(=O)C1 (stereo unspecified)	-6.1
Fc1cnccc1CN1CCC2(CCNCC2)C1	-123
CCCn1ncc(C(=O)N(CCOC)Cc2c(C)nn(CC)c2C)c1C	-4.97
CC(C)Cc1cc(CNC(=O)C2CCCN(Cc3ccco3)C2)no1 (stereo unspecified)	3.11
O=C(Nc1cccc(-c2cscn2)c1)N1CCC2(CC1)CC(O)CO2 (stereo unspecified)	-3.13

Compound	cytotoxicity at 10 µM [%]
CCc1ccc2nc(C)cc(C(=O)N[C@@H]3CCCNC3)c2c1	-5.09
O=C(NC1CC(=O)N(C2Cc3ccccc3C2)C1)c1cnccn1 (stereo unspecified)	0.661
CCN(CC)S(=O)(=O)N(C)Cc1ccc2c(c1)OCCO2	-7.85
Cc1ccc(C(=O)NCc2cccnc2N(C)C)s1	-2.12
O=C(CS(=O)(=O)Cc1ccc(F)cc1)NC1CCCCNC1=O (stereo unspecified)	-0.252
COCCc1noc(CN2CCOC(Cn3cc(C)cn3)C2)n1 (stereo unspecified)	-4.18
COc1ccccc1C(=O)N(C)Cc1nnc2ccccn12	-2.45
CCc1nc(C2CCCN(C(=O)NC3CC3)C2)no1 (stereo unspecified)	-15.3
O=C(NCc1cccc(N2CCCCC2=O)c1)[C@@H](O)c1ccccc1	-8.31
Cc1cnn(CC2CCCN2C(=O)c2cn(-c3ccccc3)nc2C)c1 (stereo unspecified)	-9.39
O=C(N[C@H]1CN[C@H]2CCCO[C@H]21)c1ccno1	-6.92
COc1cccc(CC(=O)N2CCN(C)c3ncccc3C2)c1	2.33
CCN1CCN(C)C2(CCN(Cc3ccc(C)o3)CC2)C1=O	-7.1
C[C@H]1CN(C(=O)c2ccoc2)C[C@@]12CCN(CCN(C)C)C2=O	-1.77
O=C(C[C@@H]1COC[C@H]2CN(C(=O)c3cccnc3)C[C@@H]12)N1CCOCC1	-105
Cn1c2c(ccc1=O)CCN(Cc1ccoc1)CC2	-153
COCc1nn(CC2CC2)c2c1CN(Cc1cccs1)CC2	0.994
CC(C)c1cc(C(=O)N2C[C@@H]3CC[C@H]2CN(Cc2cscn2)C3)no1	1.27
Cc1cccc(CN2C[C@H]3CC[C@@H](C2)N(Cc2c(C)noc2C)C3=O)n1	0.296
